Measured values of several laboratories.
Compare with care: the assays were run in different laboratories.
Target: Serine/threonine-protein kinase BRSK1 (BRSK1, Homo sapiens, UniProt Q8TDC3)
Sequence (Q8TDC3 1-778, as in one of the studies): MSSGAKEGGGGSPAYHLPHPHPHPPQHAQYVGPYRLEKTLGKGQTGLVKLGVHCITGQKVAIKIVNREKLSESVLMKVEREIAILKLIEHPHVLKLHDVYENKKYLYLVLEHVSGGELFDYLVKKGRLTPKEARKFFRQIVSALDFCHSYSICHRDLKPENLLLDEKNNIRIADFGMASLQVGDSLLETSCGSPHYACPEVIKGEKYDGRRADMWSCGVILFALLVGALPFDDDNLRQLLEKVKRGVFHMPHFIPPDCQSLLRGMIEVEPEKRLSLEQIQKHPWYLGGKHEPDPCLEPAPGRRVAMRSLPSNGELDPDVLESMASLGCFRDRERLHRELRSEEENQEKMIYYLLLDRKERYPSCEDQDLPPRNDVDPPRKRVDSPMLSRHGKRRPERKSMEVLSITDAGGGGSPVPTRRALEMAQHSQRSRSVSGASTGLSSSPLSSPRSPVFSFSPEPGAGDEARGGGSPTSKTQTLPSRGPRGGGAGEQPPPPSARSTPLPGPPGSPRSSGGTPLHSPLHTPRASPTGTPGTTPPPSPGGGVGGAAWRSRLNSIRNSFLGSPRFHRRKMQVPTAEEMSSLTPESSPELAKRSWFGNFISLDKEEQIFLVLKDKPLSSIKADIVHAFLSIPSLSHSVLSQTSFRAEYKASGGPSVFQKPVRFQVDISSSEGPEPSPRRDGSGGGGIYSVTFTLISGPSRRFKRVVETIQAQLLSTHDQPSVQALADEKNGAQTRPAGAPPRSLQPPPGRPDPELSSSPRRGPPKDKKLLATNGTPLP

The remaining binding of `CN(c1nccc(-c2cnn3ncccc23)n1)C1CC1` is reported as 100% (binding; 1 µM).
`C[C@@H](c1ccc(-n2cnc3c(N)ncnc32)cc1)N1CCc2nn(C)c(Cc3ccccc3)c2C1=O` gave a remaining binding of 93% (binding, competition with immobilised ligand; 0.1 µM).
The remaining binding of `O=C(c1ccc(Nc2ncc(Cl)c(-c3cc4ccccc4s3)n2)cc1)N1CCC(N2CCCC2)CC1` is reported as 32% (binding, competition with immobilised ligand; 1 µM).
`CCN1CCN(Cc2ccc(C(=O)Nc3ccc(C)c(Oc4ccc5c(c4)CC(=O)N5)c3)cc2C(F)(F)F)CC1` gave a remaining binding of 94% (binding, competition with immobilised ligand; 1 µM).
`CN(C)c1nccc(-c2cnn3ncccc23)n1` has a remaining binding of 100% (binding; 1 µM).
With `COc1ccc2c(c1)O[C@H](c1ccc(OC)c(OC)c1)C[C@@H]2NC(=O)C1(c2ccc3c(c2)OC(F)(F)O3)CC1` the remaining binding was 100% (cell-free assay, competition with immobilised ligand; 1 µM).
With `CC1CCCN1c1nccc(-c2cnn3ncccc23)n1` (stereo not shown) the remaining binding was 95% (binding; 1 µM).
`N#CC1(c2ccccn2)CCN(Cc2cc(C(=O)N3CCCC3)c(=O)n3ccccc23)CC1` gave a remaining binding of 87% (cell-free assay, competition with immobilised ligand; 1 µM).
`C[C@@H]1CCN(c2nccc(-c3cnn4ncccc34)n2)C1` has a remaining binding of 93% (binding; 1 µM).
With `Cc1c[nH]c2nccc(Oc3c(F)cc(Nc4cc(Cl)nc(N)n4)cc3F)c12` the remaining binding was 96% (cell-free assay, competition with immobilised ligand; 0.1 µM).
The remaining binding of `COc1cnc(Nc2cccc(S(N)(=O)=O)c2)nc1N1CCN(c2ccccc2)C(=O)C1` is reported as 100% (binding, competition with immobilised ligand; 1 µM).
`O=C(NCCCN1CCOCC1)c1ccc(Nc2ncc(Cl)c(-c3ccc(Cl)s3)n2)cc1` has a remaining binding of 75% (binding, competition with immobilised ligand; 1 µM).
For `CS(=O)(=O)c1cc(C2(NC(=O)c3cncc4c3cnn4-c3ccc(F)cc3)CC2)ccn1`, the remaining binding was 74% (cell-free assay, competition with immobilised ligand; 1 µM).
With `COc1ccnn2ncc(-c3ccnc(N(C)C)n3)c12` the remaining binding was 98% (binding; 1 µM).
The remaining binding of `O=C(Nc1c[nH]nc1C(=O)NC1CCNCC1)c1cc(F)cc(F)c1` is reported as 89% (binding, competition with immobilised ligand; 1 µM).
The remaining binding of `C=CC(=O)N1CCC(C(=O)NCC(=O)N2CCN(c3nc(-c4cnc(N)nc4C(F)F)nc(N4CCOCC4)n3)CC2)CC1` is reported as 100% (binding, competition with immobilised ligand; 1 µM).
With `CC(C)CC(=O)N1CCc2nc(-c3ccc(Br)cc3)nc(N(C)Cc3ccccc3)c2C1` the remaining binding was 100% (cell-free assay, competition with immobilised ligand; 0.1 µM).
For `F[C@@H]1CCN(c2nccc(-c3cnn4ncccc34)n2)C1`, the remaining binding was 100% (binding; 1 µM).
For `Cc1nccc(COC(=O)N2C[C@@H]3[C@@H](CNC(=O)c4ccc5[nH]nnc5c4)[C@@H]3C2)n1`, the remaining binding was 100% (cell-free assay, competition with immobilised ligand; 1 µM).
`O=C(c1ccc(Nc2nccc(-c3cc4ccccc4s3)n2)cc1)N1CCC(N2CCCC2)CC1` has a remaining binding of 61% (binding, competition with immobilised ligand; 1 µM).
For `O=C(O)[C@@H]1[C@@H](Cn2nnc3ccccc3c2=O)CC[C@H]1C(=O)c1ccc(OCCC2CCOCC2)cc1`, the remaining binding was 100% (cell-free assay, competition with immobilised ligand; 1 µM).
`Nc1ncc2c(n1)-c1c([nH]c3ccc(C#CC4CC4)cc13)CCCC2` has a remaining binding of 87% (binding, competition with immobilised ligand; 1 µM).
